pEC50, pIC50: −log10 of the molar value. Active and inactive are the calls of the source. The rule behind the calls is not given here.
biological target: T1, Oxysterols receptor LXR-beta (Homo sapiens) (UniProt P55055); assay: Transactivational antagonist activity at human LXRbeta transfected in HEK293 cells expressing CMX-Gal4N assessed as inhibition of T1317-induced luciferase activity at 30 uM after 16 hrs by reporter gene assay; format: functional, cell-based; settings: not given
T1 sequence (whole entry): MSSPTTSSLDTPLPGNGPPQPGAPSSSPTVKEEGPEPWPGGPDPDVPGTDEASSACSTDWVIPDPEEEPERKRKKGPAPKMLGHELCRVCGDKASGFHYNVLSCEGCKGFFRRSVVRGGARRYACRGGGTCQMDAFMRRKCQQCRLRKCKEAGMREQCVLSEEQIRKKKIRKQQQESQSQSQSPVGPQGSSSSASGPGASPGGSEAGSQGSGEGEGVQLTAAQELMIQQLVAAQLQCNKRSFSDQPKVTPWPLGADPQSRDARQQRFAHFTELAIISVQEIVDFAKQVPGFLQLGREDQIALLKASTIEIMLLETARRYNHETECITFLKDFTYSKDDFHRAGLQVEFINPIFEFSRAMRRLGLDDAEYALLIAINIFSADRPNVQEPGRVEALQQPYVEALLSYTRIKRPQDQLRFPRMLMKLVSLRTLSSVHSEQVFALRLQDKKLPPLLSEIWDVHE
Method in brief: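 Gal4-hLXRα or Gal4-hLXRβ chimera (15 ng) cotransfected with tk-MH100×4-luc reporter (50 ng) and CMX-β-gal (10 ng) into HEK293 cells by calcium phosphate. From 8 h post-transfection, cells got compound (0.1–30 μM) or DMSO for 16 h. Luciferase was normalized to β-gal, in triplicate.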

| SMILES | inhibition |
| --- | --- |
| Cn1c(=O)c2ccccc2c2cc(C(O)(C(F)(F)F)C(F)(F)F)ccc21 | inactive |

biological target: T2, Oxysterols receptor LXR-beta (Homo sapiens, UniProt P55055); assay: Transactivational agonist activity at human LXRbeta transfected in HEK293 cells expressing CMX-Gal4N assessed as luciferase activity after 16 hrs by reporter gene assay relative to N-(4-(1,1,1,3,3,3-hexafluoro-2-hydroxypropan-2-yl)phenyl)-N-methylbenzamide; format: cell-based; settings: read-out: Efficacy
T2 sequence (P55055 whole entry): T1 sequence (whole entry)

| SMILES | Emax [%] |
| --- | --- |
| CN1C(=O)c2ccccc2Oc2cc(C(O)(C(F)(F)F)C(F)(F)F)ccc21 | 49 |
| CN1C(=O)c2ccccc2CCc2cc(C(O)(C(F)(F)F)C(F)(F)F)ccc21 | 108 |
| CN(C(=O)c1ccccc1)c1ccc(C(O)(C(F)(F)F)C(F)(F)F)cc1 | 100 |

biological target: T3, Oxysterols receptor LXR-alpha (Homo sapiens) (UniProt Q13133); assay: Binding affinity to human GST-tagged LXRalpha expressed in Escherichia coli BL21(DE3) at 1 uM after 1 hr by fluorescence polarization assay; settings: not given
T3 sequence (whole entry): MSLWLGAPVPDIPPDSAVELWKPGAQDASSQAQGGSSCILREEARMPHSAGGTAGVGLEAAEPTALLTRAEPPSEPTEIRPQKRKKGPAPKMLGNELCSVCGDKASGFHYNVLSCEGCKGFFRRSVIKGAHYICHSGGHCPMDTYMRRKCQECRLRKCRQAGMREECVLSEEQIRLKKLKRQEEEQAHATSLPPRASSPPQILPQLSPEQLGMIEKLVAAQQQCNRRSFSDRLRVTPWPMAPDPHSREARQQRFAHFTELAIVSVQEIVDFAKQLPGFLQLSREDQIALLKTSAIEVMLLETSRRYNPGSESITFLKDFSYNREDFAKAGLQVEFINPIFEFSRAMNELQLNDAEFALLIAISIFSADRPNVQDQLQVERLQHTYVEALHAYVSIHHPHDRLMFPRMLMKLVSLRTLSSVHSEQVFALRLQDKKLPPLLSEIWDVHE
Method in brief: (§1)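 Fluorescence polarization binding: full-length GST-hLXRα or GST was expressed in E. coli Rosetta(DE3) (0.4 mM IPTG, 15 °C, 24 h) and purified on glutathione resin. Protein dilutions, or 1 μM protein with competitor, were incubated with fluorescent probe 23 (1 μM) for 1 h at 0 °C. Buffer was 50 mM Tris-HCl, 10 mM reduced glutathione, pH 8.0; excitation 400 nm, emission 500 nm.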

| SMILES | Activity |
| --- | --- |
| COc1ccc(CCc2ccc(N3C(=O)c4ccc(N(C)C)cc4C3=O)cc2)cc1 | Active |

biological target: T4, Oxysterols receptor LXR-alpha (Homo sapiens, UniProt Q13133); assay: Transactivational agonist activity at human LXRalpha transfected in HEK293 cells expressing CMX-Gal4N assessed as luciferase activity after 16 hrs by reporter gene assay relative to N-(4-(1,1,1,3,3,3-hexafluoro-2-hydroxypropan-2-yl)phenyl)-N-methylbenzamide; format: cell-based; settings: read-out: Efficacy
T4 sequence (Q13133 whole entry): T3 sequence (whole entry)

| SMILES | Emax [%] |
| --- | --- |
| CN1C(=O)c2ccccc2Oc2cc(C(O)(C(F)(F)F)C(F)(F)F)ccc21 | 12 |
| CN1C(=O)c2ccccc2CCc2cc(C(O)(C(F)(F)F)C(F)(F)F)ccc21 | 117 |
| CN(C(=O)c1ccccc1)c1ccc(C(O)(C(F)(F)F)C(F)(F)F)cc1 | 100 |

biological target: T2, Oxysterols receptor LXR-beta; assay: Transactivational agonist activity at human LXRbeta transfected in HEK293 cells expressing CMX-Gal4N assessed as luciferase activity at 30 uM after 16 hrs by reporter gene assay; format: cell-based; settings: hek293, 16 h

| SMILES | Activity |
| --- | --- |
| C=C1c2ccccc2C(=O)N(C)c2ccc(C)cc21 | Not Active |
| C=C1c2ccccc2C(=O)N(C)c2ccc(CO)cc21 | Not Active |
| Cn1c(=O)c2ccccc2c2cc(C(O)(C(F)(F)F)C(F)(F)F)ccc21 | Not Active |
| C=C1c2ccccc2C(=O)N(C)c2ccc(N)cc21 | Not Active |
| C=C1c2ccccc2C(=O)N(C)c2ccc(CCCCCC)cc21 | Not Active |
| C=C1c2ccccc2C(=O)N(C)c2ccc(C(C)(C)C)cc21 | Not Active |

biological target: T3, Oxysterols receptor LXR-alpha (Homo sapiens); assay: Transactivational antagonist activity at human LXRalpha transfected in HEK293 cells coexpressing CMX-Gal4N-SMRT assessed as SMRT recruitment after 16 hrs by reporter gene assay; format: functional, cell-based; settings: not given
Method in brief: (§2)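 Mammalian two-hybrid in HEK293 cells by calcium phosphate cotransfection: CMX-VP16N-hLXRα, Gal4N-fused SRC1, DRIP205, NCoR or SMRT (15 ng), tk-MH100×4-luc (50 ng) and CMX-β-gal (10 ng). Compound or DMSO added 8 h after transfection for 16 h. Luciferase was normalized to β-galactosidase, in triplicate.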

| SMILES | Activity |
| --- | --- |
| C=C1c2ccccc2C(=O)N(C)c2ccc(C(C)(C)C)cc21 | Dose-dependent effect |

biological target: T4, Oxysterols receptor LXR-alpha; assay: Transactivational agonist activity at human LXRalpha transfected in HEK293 cells coexpressing CMX-Gal4N-DRIP205 assessed as DRIP205 recruitment at 10 uM after 16 hrs by mammalian two-hybrid assay; format: cell-based; settings: hek293, 16 h; method in brief: as §2

| SMILES | Activity |
| --- | --- |
| C=C1c2ccccc2C(=O)N(C)c2ccc(C(C)(C)C)cc21 | Toxic |

biological target: T4, Oxysterols receptor LXR-alpha; assay: Transactivational agonist activity at human LXRalpha transfected in HEK293 cells expressing CMX-Gal4N assessed as luciferase activity after 16 hrs by reporter gene assay; format: cell-based; settings: not given

| SMILES | pEC50 |
| --- | --- |
| CN1C(=O)c2ccccc2Oc2cc(C(O)(C(F)(F)F)C(F)(F)F)ccc21 | 5.38 |
| CN1C(=O)c2ccccc2CCc2cc(C(O)(C(F)(F)F)C(F)(F)F)ccc21 | 6.04 |
| CN(C(=O)c1ccccc1)c1ccc(C(O)(C(F)(F)F)C(F)(F)F)cc1 | 6.20 |

tested on: Peritoneal macrophage cell; assay: Inhibition of LPS-induced IL-6 production in LXRalpha,LXRbeta-deficient C57BL/6J mouse peritoneal macrophages at 10 uM incubated for 6 hrs prior to LPS-challenge measured after 18 hrs by ELISA; format: functional, cell-based; settings: not given
Method in brief: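 Thioglycollate-elicited peritoneal macrophages came from 8–10-week LXRα/β-null mice on C57BL/6J background, harvested 4 days post-injection. They were adhered, rested 24 h and plated at 2 × 10⁵/well, then pretreated with compound 6 h before LPS 10 ng/mL. Supernatant mIL-6 was measured by ELISA after 18 h; means ± SE of ≥3 independent measurements, ANOVA.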

| SMILES | inhibition |
| --- | --- |
| C=C1c2ccccc2C(=O)N(C)c2ccc(C(C)(C)C)cc21 | inactive |

biological target: T4, Oxysterols receptor LXR-alpha; assay: Transactivational agonist activity at human LXRalpha transfected in HEK293 cells coexpressing CMX-Gal4N-SRC1 assessed as SRC1 recruitment at 10 uM after 16 hrs by mammalian two-hybrid assay; format: cell-based; settings: hek293, 16 h; method in brief: as §2

| SMILES | Activity |
| --- | --- |
| C=C1c2ccccc2C(=O)N(C)c2ccc(C(C)(C)C)cc21 | Toxic |

tested on: not listed separately; assay: Binding affinity to GST at 1 uM after 1 hr by fluorescence polarization assay; settings: not given; method in brief: as §1

| SMILES | Activity |
| --- | --- |
| COc1ccc(CCc2ccc(N3C(=O)c4ccc(N(C)C)cc4C3=O)cc2)cc1 | inactive |

biological target: T3, Oxysterols receptor LXR-alpha (Homo sapiens); assay: Transactivational antagonist activity at human LXRalpha transfected in HEK293 cells coexpressing CMX-Gal4N-NCoR assessed as NCoR recruitment after 16 hrs by reporter gene assay; format: functional, cell-based; settings: not given; method in brief: as §2

| SMILES | Activity |
| --- | --- |
| C=C1c2ccccc2C(=O)N(C)c2ccc(C(C)(C)C)cc21 | Dose-dependent effect |

biological target: T4, Oxysterols receptor LXR-alpha; assay: Transactivational agonist activity at human LXRalpha transfected in HEK293 cells expressing CMX-Gal4N assessed as luciferase activity at 30 uM after 16 hrs by reporter gene assay; format: cell-based; settings: hek293, 16 h

| SMILES | Activity |
| --- | --- |
| C=C1c2ccccc2C(=O)N(C)c2ccc(C)cc21 | Not Active |
| C=C1c2ccccc2C(=O)N(C)c2ccc(CO)cc21 | Not Active |
| Cn1c(=O)c2ccccc2c2cc(C(O)(C(F)(F)F)C(F)(F)F)ccc21 | Not Active |
| C=C1c2ccccc2C(=O)N(C)c2ccc(N)cc21 | Not Active |
| C=C1c2ccccc2C(=O)N(C)c2ccc(CCCCCC)cc21 | Not Active |
| C=C1c2ccccc2C(=O)N(C)c2ccc(C(C)(C)C)cc21 | Not Active |

biological target: T2, Oxysterols receptor LXR-beta; assay: Transactivational antagonist activity at human LXRbeta transfected in HEK293 cells expressing CMX-Gal4N assessed as inhibition of T1317-induced luciferase activity after 16 hrs by reporter gene assay; format: functional, cell-based; settings: not given

| SMILES | pIC50 |
| --- | --- |
| C=C1c2ccccc2C(=O)N(C)c2ccc(C)cc21 | < 5.00 |
| C=C1c2ccccc2C(=O)N(C)c2ccc(CO)cc21 | < 5.00 |
| C=C1c2ccccc2C(=O)N(C)c2ccc(N)cc21 | 4.57 |
| C=C1c2ccccc2C(=O)N(C)c2ccc(CCCCCC)cc21 | < 5.00 |
| C=C1c2ccccc2C(=O)N(C)c2ccc(C(C)(C)C)cc21 | < 5.00 |

biological target: Liver X receptor (Homo sapiens) (UniProt Q13133+P55055); assay: Transrepressional activity at LXR in human TPA-activated THP1 cells assessed as inhibition of LPS-induced IL6 production at 30 uM incubated for 6 hrs prior to LPS-challenge measured after 18 hrs by ELISA; format: cell-based; settings: THP-1
Method in brief: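 THP-1 cells were differentiated with 10 nM TPA for 48 h, then replated at 3 × 10⁴/well. They were pretreated with sample for 6 h before LPS (100 ng/mL). Supernatant IL-6 was measured by ELISA after 18 h.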

| SMILES | inhibition |
| --- | --- |
| Cn1c(=O)c2ccccc2c2cc(C(O)(C(F)(F)F)C(F)(F)F)ccc21 | inactive |

biological target: T2, Oxysterols receptor LXR-beta; assay: Transactivational agonist activity at human LXRbeta transfected in HEK293 cells expressing CMX-Gal4N assessed as luciferase activity after 16 hrs by reporter gene assay; format: cell-based; settings: not given
Method in brief: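 Gal4-hLXRα or Gal4-hLXRβ chimera (15 ng) cotransfected with tk-MH100×4-luc reporter (50 ng) and CMX-β-gal (10 ng) into HEK293 cells by calcium phosphate. Luciferase was normalized to β-gal, in triplicate.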

| SMILES | pEC50 |
| --- | --- |
| CN1C(=O)c2ccccc2Oc2cc(C(O)(C(F)(F)F)C(F)(F)F)ccc21 | 5.57 |
| CN1C(=O)c2ccccc2CCc2cc(C(O)(C(F)(F)F)C(F)(F)F)ccc21 | 6.59 |
| CN(C(=O)c1ccccc1)c1ccc(C(O)(C(F)(F)F)C(F)(F)F)cc1 | 6.74 |

biological target: T4, Oxysterols receptor LXR-alpha; assay: Transactivational antagonist activity at human LXRalpha transfected in HEK293 cells expressing CMX-Gal4N assessed as inhibition of T1317-induced luciferase activity after 16 hrs by reporter gene assay; format: functional, cell-based; settings: not given

| SMILES | pIC50 |
| --- | --- |
| C=C1c2ccccc2C(=O)N(C)c2ccc(C)cc21 | < 5.00 |
| C=C1c2ccccc2C(=O)N(C)c2ccc(CO)cc21 | < 5.00 |
| Cn1c(=O)c2ccccc2c2cc(C(O)(C(F)(F)F)C(F)(F)F)ccc21 | 5.39 |
| C=C1c2ccccc2C(=O)N(C)c2ccc(N)cc21 | 4.72 |
| C=C1c2ccccc2C(=O)N(C)c2ccc(CCCCCC)cc21 | < 5.00 |
| C=C1c2ccccc2C(=O)N(C)c2ccc(C(C)(C)C)cc21 | 5.27 |
